The source of these data is ChEMBL document CHEMBL1154246, “Spirobisnaphthalene analogues from the endophytic fungus Preussia sp” (J Nat Prod, 2009).

Converted amounts (≈) assume the structure as drawn. The source made the active and inactive calls.

Assay [1] can be described thus: Cytotoxicity against human Bel7404 cells by MTT assay. The assay is classed as functional, cell-based, BEL-7404. In short, it runs like this: (§1)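 MTT viability read-out in human cancer lines: A2780 ovarian, BEL-7404 liver, A-549, BGC-823 and HCT-8. IC50 derived from the concentration–response data.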
For the next assay, the system named is BGC-823. As to the kind of experiment: Cytotoxicity against human BGC823 cells by MTT assay. The assay is classed as functional, cell-based. Put shortly: as §1
Another assay deals with HCT-8. As to the kind of experiment: Cytotoxicity against human HCT8 cells by MTT assay. It counts as functional, cell-based. Put shortly: as §1
Assay [2] relates to Staphylococcus aureus. As to the kind of experiment: Antibacterial activity against Staphylococcus aureus CMCC B26003 after 24 hrs by agar dilution method. The assay is classed as functional. Put shortly: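 S. aureus prepared from broth culture in MHB, final inoculum 10^6 cfu/mL. Agar dilution following NCCLS 2002 criteria, with 11 concentrations from 800 down to 0.78 µM (twofold steps).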

In assay [3] the test system is Staphylococcus aureus. As to the kind of experiment: Antibacterial activity against Staphylococcus aureus CMCC B26003 at 5 ug/disk after 24 hrs by paper disk method. The assay is classed as functional. In short, it runs like this:
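S. aureus grown in MHB broth, final 10^6 cfu/mL. Compound loaded onto 6 mm paper disks at 5 µg/disk and placed on MH agar, 37 °C for 24 h. Inhibition zone diameter measured in mm, n = 3.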

The subject of assay [4] is Candida albicans. As to the kind of experiment: Antifungal activity against Candida albicans ATCC 10231 at 50 ug/disk after 48 hrs by paper disk method. The assay is classed as functional, organism-based. In short, it runs like this: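 C. albicans grown in SDB broth, final 10^5 cfu/mL. Compound applied to 6 mm paper disks at 50 µg/disk on SD agar and incubated at 25 °C for 48 h. Zone of inhibition measured in mm.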

The test system of the next assay is A2780. As to the kind of experiment: Cytotoxicity against human A2780 cells by MTT assay. It counts as functional, cell-based. In short, it runs like this: as §1
The subject of another assay is A549. As to the kind of experiment: Cytotoxicity against human A549 cells by MTT assay. It counts as functional, cell-based. Put shortly:
as §1

Assay [5] deals with Staphylococcus aureus. As to the kind of experiment: Antibacterial activity against Staphylococcus aureus CMCC B26003 at 10 ug/disk after 24 hrs by paper disk method. It counts as functional. To be noted: CMCC B26003, 24 h, read-out: IZ. In short, it runs like this:
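Paper-disk diffusion against S. aureus at 10 µg/disk on MH agar, inoculum 10^6 cfu/mL from MHB broth, 6 mm disks, 37 °C for 24 h. Inhibition zone diameter recorded in mm, n = 3.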

Assay [6] concerns Candida albicans. As to the kind of experiment: Antifungal activity against Candida albicans ATCC 10231 at 25 ug/disk after 48 hrs by paper disk method. It counts as functional. To be noted: ATCC 10231, 48 h, read-out: IZ. Put shortly: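 C. albicans ATCC 10231 grown in SDB broth culture, adjusted to a final 10^5 cfu/mL, and spread on SD agar. Sample loaded onto 6 mm paper disks placed on the agar surface. Plates incubated at 25 °C for 48 h. Read-out is the diameter of the inhibition zone in mm.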

[7] abbreviates: Homo sapiens, BEL-7404, read-out: IC50.
Setting [8] is: Homo sapiens, BGC-823, read-out: IC50.
Setting [9] is: Homo sapiens, HCT-8, read-out: IC50.

For the compound `O=C1C=Cc2cc3c(c4ccc(O)c1c24)C1(Oc2cccc4cccc(c24)O1)C1C(=O)C=CC31O` (centres undefined) [SPIROPREUSSIONE B], the concentration for half-maximal inhibition (IC50) entry (in assay [1] (bel-7404); in the assay with BGC-823 (bgc-823); in the assay on HCT-8 (hct-8); in the assay on A2780 (a2780); in the assay on A549 (a549)) was “Not Active” each time. Also, the MIC result with Staphylococcus aureus [2] is “inactive”. In addition, the “inhibition zone (IZ)” value in the assay with Staphylococcus aureus [3] was “inactive”. In addition, the result in the assay with Candida albicans [4] was inactive.
With `Oc1ccc2c(c1)C1(Oc3cccc4cccc(c34)O1)[C@@H]1O[C@@H]1[C@@H]2O` [SPIROPREUSSOMERIN A], the IC50 entry (in assay [1] (bel-7404); with BGC-823 (bgc-823); with HCT-8 (hct-8); with A2780 (a2780); with A549 (a549)) was “Not Active” in each case. In the assay on Staphylococcus aureus [2], the MIC result was “inactive”. Further, in the assay with Staphylococcus aureus [3], the “inhibition zone (IZ)” value is “inactive”. Further, the result with Candida albicans [4] was inactive.
Turning to `CC1(C)S[C@@H]2[C@H](NC(=O)[C@H](N)c3ccccc3)C(=O)N2[C@H]1C(=O)O` [AMPICILLIN SODIUM], the zone of inhibition at 10 µg/disc in the assay with Staphylococcus aureus [5] worked out at 38.2 mm.
In the case of `CC(=O)O[C@H]1C(=O)[C@@]2(C)[C@H]([C@H](OC(=O)c3ccccc3)[C@]3(O)C[C@H](OC(=O)[C@H](O)[C@@H](NC(=O)c4ccccc4)c4ccccc4)C(C)=C1C3(C)C)[C@]1(OC(C)=O)CO[C@@H]1C[C@@H]2O` [PACLITAXEL], the IC50 in assay [1] (setting [7]) came to 12.3 nM; in the assay on BGC-823 (setting [8]), 3.3 nM; in the assay with HCT-8 (setting [9]), 3.6 nM.
As for `OC(Cn1cncn1)(Cn1cncn1)c1ccc(F)cc1F` [FLUCONAZOLE], the zone of inhibition at 25 µg/disc in the assay with Candida albicans [6] came out at 31.3 mm.
For the compound `O=C1C=CC(=O)C12C=CC1(Oc3cccc4cccc(c34)O1)C2O` (centres undefined) [SPIROPREUSSIONE A], the half-inhibitory concentration (IC50) is 3000 nM in assay [1] (setting [7]); above 10000 nM in the assay with BGC-823 (setting [8]); above 10000 nM in the assay on HCT-8 (setting [9]); 2400 nM in the assay on A2780 (Homo sapiens, A2780, read-out: IC50); above 10000 nM with A549 (Homo sapiens, A549, read-out: IC50). The minimum inhibitory concentration (MIC) with Staphylococcus aureus [2] (CMCC B26003, 24 h) worked out at 25 µM (≈ 8.01 µg/mL). The zone of inhibition at 5 µg/disc in the assay on Staphylococcus aureus [3] (CMCC B26003, 24 h, read-out: IZ) came out at 16.4 mm. The result in the assay with Candida albicans [4] was inactive.
